Columns and labels:
[1] = test system: Mus musculus; assay: Antidepressant activity in po dosed mouse assessed as antagonism of reserpine-induced hypothermia dosed 17 hrs after reserpine challenge; format: functional
Method in brief: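 Oral dosing, with doses in mg/kg. The racemate and separated optical isomers were tested by the previously published method. Potency is expressed as the ED10 for antagonism of reserpine-induced hypothermia.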

[2] = test system: Mus musculus; assay: Sedative activity in po dosed mouse assessed as reduction in locomotor activity during 60 mins period immediately prior to and after dosing; format: functional; details: 1 h, read-out: MED
Method in brief: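 Given orally, with doses in mg/kg. The racemate and individual isomers were run by the earlier reported procedure. The value is the minimum effective dose that reduced locomotor activity.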

COc1cccc(OC[C@@H]2CNCCO2)c1
ED10 [1]: > 100 mg/kg | minimal effective dose [2]: 1 mg/kg

COc1cccc(OC[C@H]2CNCCO2)c1
ED10 [1]: > 100 mg/kg | minimal effective dose [2]: 30 mg/kg

COc1cccc(OCC2CNCCO2)c1 (racemic)
ED10 [1]: > 100 mg/kg | minimal effective dose [2]: 3 mg/kg

CCOc1ccccc1OCC1CNCCO1 (racemic) [VILOXAZINE]
ED10 [1]: 0.3 mg/kg | minimal effective dose [2]: 3 mg/kg

CCOc1ccccc1OC[C@H]1CNCCO1 [(R)-VILOXAZINE]
ED10 [1]: 1 mg/kg | minimal effective dose [2]: 30 mg/kg

CCOc1ccccc1OC[C@@H]1CNCCO1 [(S)-VILOXAZINE]
ED10 [1]: 0.1 mg/kg | minimal effective dose [2]: 1 mg/kg

— ChEMBL document CHEMBL3272233, “Optical isomers of 2-(2-ethoxyphenoxymethyl)tetrahydro-1,4-oxazine (viloxazine) and related compounds” (1976)
